Measurements from ChEMBL document CHEMBL4261513, “Dichloro-naphthoquinone as a non-classical inhibitor of the mycobacterial carbonic anhydrase Rv3588c” (Medchemcomm, 2017).

Key:
[1] = biological target: T1, Beta-carbonic anhydrase 1 (Mycobacterium tuberculosis) (UniProt P9WPJ7); assay: Binding affinity to recombinant Mycobacterium tuberculosis Rv1284 expressed in Escherichia coli BL21-Al cells assessed as change in melting temperature by SYPRO Orange dye based differential scanning fluorimetric method
T1 sequence (whole entry): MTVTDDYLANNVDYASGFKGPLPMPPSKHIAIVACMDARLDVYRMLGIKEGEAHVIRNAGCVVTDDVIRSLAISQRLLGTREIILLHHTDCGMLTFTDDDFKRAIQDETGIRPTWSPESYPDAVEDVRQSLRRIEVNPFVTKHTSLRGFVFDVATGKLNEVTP

[2] = biological target: T1, Beta-carbonic anhydrase 1 (Mycobacterium tuberculosis); assay: Inhibition of recombinant Mycobacterium tuberculosis Rv1284 expressed in Escherichia coli BL21-Al cells assessed as enzyme residual activity at 25 uM measured for 10 secs by m-cresol purple staining based stopped-flow CO2 hydration assay relative to control
How it was run: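 Untagged Rv1284, purified by QA52 anion exchange at pH 8.0 and SP-Sepharose cation exchange at pH 4.5, and dialysed into 100 mM NaCl, 20 mM HEPES pH 7.5. Stopped-flow CO2 hydration with m-cresol purple read-out. Sample buffer was 100 mM Na2SO4, 25 mM TAPS pH 8.5, 5 μM enzyme plus compound, mixed 1:1 with CO2-saturated water. Initial rates from the first 10 s, at least five traces.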

[3] = biological target: T2, Carbonic anhydrase 2 (Mycobacterium tuberculosis) (UniProt P9WPJ9); assay: Inhibition of recombinant Mycobacterium tuberculosis N-terminal Hi-tagged Rv3588c expressed in Escherichia coli BL21-Al cells assessed as enzyme residual activity at 25 uM measured for 10 secs by m-cresol purple staining based stopped-flow CO2 hydration assay relative to control
T2 sequence (whole entry): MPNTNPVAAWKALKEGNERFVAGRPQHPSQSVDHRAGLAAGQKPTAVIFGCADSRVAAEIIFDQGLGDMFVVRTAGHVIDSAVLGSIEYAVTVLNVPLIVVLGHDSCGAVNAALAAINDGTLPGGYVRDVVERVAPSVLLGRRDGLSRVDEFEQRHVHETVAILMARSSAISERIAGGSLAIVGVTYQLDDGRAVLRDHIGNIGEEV
How it was run: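 Rv3588c with an N-terminal His tag, purified by QA52 anion exchange and then Ni-NTA at pH 8.0, and dialysed into 100 mM NaCl, 20 mM HEPES pH 7.5. Stopped-flow CO2 hydration followed by m-cresol purple absorbance. Sample buffer was 100 mM Na2SO4, 25 mM TAPS pH 8.5, 5 μM protein plus compound, mixed 1:1 with CO2-saturated water. Initial rates over the first 10 s, at least five traces each.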

[4] = biological target: T2, Carbonic anhydrase 2 (Mycobacterium tuberculosis); assay: (§1) Inhibition of recombinant Mycobacterium tuberculosis N-terminal Hi-tagged Rv3588c expressed in Escherichia coli BL21-Al cells measured for 10 secs by m-cresol purple staining based stopped-flow CO2 hydration assay
How it was run: (§2)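 His-tagged Rv3588c in stopped-flow CO2 hydration with m-cresol purple read-out, in 100 mM Na2SO4, 25 mM TAPS pH 8.5 against CO2-saturated water. Five compound concentrations, starting from […]. Initial rates taken over the first 10 s. Dose-response data fitted to a curve.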

[5] = biological target: T3, Carbonic anhydrase 2 (Mycobacterium tuberculosis, UniProt P9WPJ9); assay: as §1; how it was run: as §2
T3 sequence (P9WPJ9 whole entry): T2 sequence (whole entry)

[6] = biological target: Carbonic anhydrase 2 (Homo sapiens) (UniProt P00918); assay: Inhibition of recombinant human carbonic anhydrase 2 expressed in Escherichia coli BL21 (DE3) assessed as enzyme residual activity at 25 uM measured for 10 secs by m-cresol purple staining based stopped-flow CO2 hydration assay relative to control
How it was run: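 Codon-optimised synthetic human CA II gene expressed in bacteria. Activity measured by stopped-flow CO2 hydration, monitoring m-cresol purple absorbance. Sample buffer was 100 mM Na2SO4, 25 mM TAPS pH 8.5, 5 μM protein with compound, mixed 1:1 with CO2-saturated water. Initial rates over the first 10 s, from at least five traces per compound.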

Row | SMILES | deltaTm [1] [K] | Activity [2] [%] | Activity [3] [%] | Imax [4] [%] | IC50 [5] [nM] | Activity [6] [%]
1 | O=C1C=CC(=O)c2ccccc21 | -8.8 | 76.6 | 94.8 |  |  | 
2 | O=C1C(Cl)=C(NCc2ccccc2)C(=O)c2ccccc21 | -2.5 | 96.5 | 99.1 |  |  | 
3 | O=C1C(O)=C([C@H]2CC[C@H](c3ccc(Cl)cc3)CC2)C(=O)c2ccccc21 | -0.5 | 83.1 | 80.7 |  |  | 
4 | O=C1C(Cl)=C(NCCc2ccccc2)C(=O)c2ccccc21 | -0.7 | 110 | 93.2 |  |  | 
5 | CCN(CC)CCCNC1=C(Cl)C(=O)c2ccccc2C1=O | -0.6 | 68.5 | 93.8 |  |  | 
6 | COC1=CC(=O)c2ccccc2C1=O [2-Methoxy-1,4-naphthoquinone] | -0.5 | 62.3 | 84.5 | 40 | 2300 | 104
7 | O=C1C(Cl)=C(Cl)C(=O)c2ccccc21 [Dichlon] | -10.2 | 81.5 | 16.1 | 84 | 1200 | 96.8
8 | O=C1C2=C(C(=O)c3ccccc31)S(=O)(=O)C=CN2 | -1.1 | 74.6 | 78.3 |  |  | 
9 | O=C1C=C(Br)C(=O)c2ccccc21 | -10.1 | 72.2 | 68.1 |  |  | 109
10 | O=C1C2=C(C(=O)c3ccccc31)S(=O)(=O)CCN2 | -0.4 | 79.5 | 80.6 |  |  | 
11 | COCCNC1=C(Cl)C(=O)c2ccccc2C1=O | -1.5 | 67.2 | 98.8 |  |  | 
12 | Clc1cc2ccccc2cc1Cl | 1.3 | 80.3 | 82.8 |  |  | 
13 | CC(C)CCNC1=C(Cl)C(=O)c2ccccc2C1=O | -1.5 | 103 | 103 |  |  | 
14 | COC1=CC(=O)C=C(CO)C1=O | 0.1 | 101 | 104 |  |  | 
15 | CN(C)CCCNC1=C(Cl)C(=O)c2ccccc2C1=O | -0.9 | 79.4 | 110 |  |  | 
